Data reported in ChEMBL document CHEMBL1126640, “Inhibition studies of some serine and thiol proteinases by new leupeptin analogues” (J Med Chem, 1993).
Where a SMILES comes first, the peptide text is derived from it.

What was measured:
[1] = target: T1, Cathepsin B (Bos taurus, UniProt P07688); experiment: Inhibition of cathepsin B with Cbz-L-lysine-p-nitrophenyl ester as substrate
Method in brief: (§1)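 Bovine spleen cathepsin B stock (0.163 mg/mL) in 0.10 M sodium phosphate pH 6.0 with 0.10 mg/mL DTT. Diluted in 0.10 M phosphate pH 6.0, preincubated ± inhibitor 2.5 min at 30 °C. Started with Nα-Cbz-L-lysine p-nitrophenyl ester (0.0024 M stock); A405 change over 1 min. IC50 from % inhibition vs log[inhibitor], ≥4 concentrations in ≥3 repeats. NA means ≤25% activity loss at 100 µM or more.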

[2] = target: T2, Plasminogen (Bos taurus, UniProt P06868); experiment: Inhibition of plasmin with Val-L-Leu-L-lysine-p-nitroanilide; Not significantly active
T2 sequence (P06868 104-583 limits assumed): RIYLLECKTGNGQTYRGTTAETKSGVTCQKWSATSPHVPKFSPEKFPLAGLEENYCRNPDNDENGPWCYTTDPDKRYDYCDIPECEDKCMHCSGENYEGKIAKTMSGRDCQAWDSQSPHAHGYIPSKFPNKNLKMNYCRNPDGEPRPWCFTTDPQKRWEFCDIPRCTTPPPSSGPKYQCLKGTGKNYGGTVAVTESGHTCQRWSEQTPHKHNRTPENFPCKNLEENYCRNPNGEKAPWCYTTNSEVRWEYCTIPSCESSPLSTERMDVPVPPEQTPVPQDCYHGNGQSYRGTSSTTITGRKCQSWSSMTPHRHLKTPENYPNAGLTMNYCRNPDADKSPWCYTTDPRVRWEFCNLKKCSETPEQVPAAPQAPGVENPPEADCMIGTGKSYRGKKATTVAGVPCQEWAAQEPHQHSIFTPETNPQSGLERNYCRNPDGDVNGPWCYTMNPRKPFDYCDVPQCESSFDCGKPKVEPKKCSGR
T2 sequence (P06868 584-812 limits assumed): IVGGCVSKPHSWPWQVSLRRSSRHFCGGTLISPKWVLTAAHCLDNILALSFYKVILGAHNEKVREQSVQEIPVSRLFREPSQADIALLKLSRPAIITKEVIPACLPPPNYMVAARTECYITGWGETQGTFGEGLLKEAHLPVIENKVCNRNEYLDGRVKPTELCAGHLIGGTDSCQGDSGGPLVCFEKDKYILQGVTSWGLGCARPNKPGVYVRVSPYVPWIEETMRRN
Method in brief: (§2)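 Bovine plasma plasmin (6.24 mg/mL stock) in 0.45 M Tris pH 8.0 with 0.011 M NaCl, preincubated ± inhibitor 2.5 min at 37 °C. Reaction started with D-Val-L-Leu-L-Lys p-nitroanilide (0.0031 M stock); A405 change over 1 min. IC50 read from % inhibition vs log[inhibitor], ≥4 concentrations, each ≥3 times. NA: ≥100 µM lowers activity ≤25%.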

[3] = target: T3, Prothrombin (Bos taurus, UniProt P00735); experiment: Inhibition of thrombin with benzoyl-Phe-Val-arginine- p-nitroanilide as substrate; Not significantly active
Method in brief: (§3)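 Bovine plasma thrombin (19.7 NIH units/mL stock) in 0.01 M Tris pH 8.0, preincubated ± inhibitor 2.5 min at 37 °C. Benzoyl-Phe-Val-Arg p-nitroanilide (0.0005 M stock in 6.8% DMSO/buffer) initiated; A405 change over 1 min. Percent inhibition at ≥4 concentrations (≥3 repeats) plotted against log concentration for IC50.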

[4] = target: T4, Plasma kallikrein (Homo sapiens, UniProt P03952); experiment: Inhibition of kallikrein with benzoyl-L-arginine ethyl ester as substrate; Not significantly active
T4 sequence (P03952 20-390 limits assumed): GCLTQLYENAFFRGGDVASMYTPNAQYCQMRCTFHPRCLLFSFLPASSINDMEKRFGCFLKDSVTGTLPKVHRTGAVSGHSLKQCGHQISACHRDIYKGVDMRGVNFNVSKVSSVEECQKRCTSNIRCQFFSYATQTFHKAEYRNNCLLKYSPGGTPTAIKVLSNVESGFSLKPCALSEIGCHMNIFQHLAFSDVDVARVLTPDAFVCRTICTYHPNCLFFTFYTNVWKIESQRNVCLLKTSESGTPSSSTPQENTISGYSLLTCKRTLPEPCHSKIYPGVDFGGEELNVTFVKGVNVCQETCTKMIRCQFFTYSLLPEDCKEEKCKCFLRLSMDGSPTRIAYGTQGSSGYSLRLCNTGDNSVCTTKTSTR
T4 sequence (P03952 391-638 limits assumed): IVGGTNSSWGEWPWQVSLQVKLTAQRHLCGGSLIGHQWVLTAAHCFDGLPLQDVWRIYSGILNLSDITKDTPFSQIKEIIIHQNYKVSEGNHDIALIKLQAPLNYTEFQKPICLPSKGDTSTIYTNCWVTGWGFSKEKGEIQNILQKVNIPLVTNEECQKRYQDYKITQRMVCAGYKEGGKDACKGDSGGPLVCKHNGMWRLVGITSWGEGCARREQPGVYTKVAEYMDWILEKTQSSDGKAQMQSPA

[5] = target: T5, Serine protease 1 (Bos taurus, UniProt P00760); experiment: Inhibition of trypsin with benzoyl-L-arginine ethyl ester as substrate; […]
T5 sequence (P00760 whole entry): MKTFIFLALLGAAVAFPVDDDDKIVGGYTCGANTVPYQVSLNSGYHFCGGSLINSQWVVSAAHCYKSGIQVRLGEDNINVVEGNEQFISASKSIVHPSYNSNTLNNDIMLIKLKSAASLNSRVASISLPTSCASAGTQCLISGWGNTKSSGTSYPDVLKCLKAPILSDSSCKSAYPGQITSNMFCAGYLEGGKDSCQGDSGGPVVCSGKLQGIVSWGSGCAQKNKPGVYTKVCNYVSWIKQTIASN

[6] = target: T4, Plasma kallikrein; experiment: Inhibition of kallikrein with benzoyl-L-arginine ethyl ester as substrate
[7] = target: T2, Plasminogen; experiment: Inhibition of plasmin with Val-L-Leu-L-lysine-p-nitroanilide as substrate; method in brief: as §2
[8] = target: T3, Prothrombin; experiment: Inhibition of thrombin with benzoyl-Phe-Val-arginine- p-nitroanilide as substrate; method in brief: as §3
[9] = target: T5, Serine protease 1; experiment: Inhibition of trypsin with benzoyl-L-arginine ethyl ester as substrate
[10] = target: T1, Cathepsin B; experiment: Inhibition of cathepsin B with Cbz-L-lysine-p-nitrophenyl ester; Not significantly active; method in brief: as §1

Row | SMILES | IC50 [1] | IC50 [2] | IC50 [3] | IC50 [4] | IC50 [5] | IC50 [6] | IC50 [7] | IC50 [8] | IC50 [9] | IC50 [10]
1 | CC(=O)N[C@H](C(=O)N[C@@H](CC(C)C)C(=O)N[C@H](C=O)CCCCN)C(C)C (Ac-Val-Leu-Lys-aldehyde) | 28 µM | Not Active | Not Active | Not Active | Not Active | – | – | – | – | –
2 | CC(=O)N[C@@H](Cc1ccc(O)cc1)C(=O)N[C@@H](CC(C)C)C(=O)N[C@H](C=O)CCCN=C(N)N (Ac-Tyr-Leu-Arg-aldehyde) | 22 µM | – | – | – | Not Active | 26 µM | 78 µM | 35 µM | – | –
3 | CC(=O)N[C@H](C(=O)N[C@@H](CC(C)C)C(=O)N[C@H](C=O)CCCN=C(N)N)C(C)C (Ac-Val-Leu-Arg-aldehyde) | 100 µM | – | – | – | – | 19 µM | 65 µM | 170 µM | 130 µM | –
4 | CC[C@H](C)[C@H](NC(C)=O)C(=O)N[C@@H](CC(C)C)C(=O)N[C@H](C=O)CCCN=C(N)N (Ac-Ile-Leu-Arg-aldehyde) | – | – | – | – | Not Active | 54 µM | 67 µM | 94 µM | – | Not Active
5 | CC(=O)N[C@@H](CC(C)C)C(=O)N[C@H](C(=O)N[C@H](C=O)CCCN=C(N)N)C(C)C (Ac-Leu-Val-Arg-aldehyde) | 130 µM | Not Active | Not Active | – | Not Active | 16 µM | – | – | – | –
6 | CC(=O)N[C@@H](Cc1ccccc1)C(=O)N[C@@H](CC(C)C)C(=O)N[C@H](C=O)CCCCN (Ac-Phe-Leu-Lys-aldehyde) | 18 µM | Not Active | Not Active | Not Active | Not Active | – | – | – | – | –
7 | CC(=O)N[C@@H](CC(C)C)C(=O)N[C@H](C(=O)N[C@H](C=O)CCCCN)C(C)C (Ac-Leu-Val-Lys-aldehyde) | 0.004 µM | – | – | Not Active | – | – | 13 µM | 140 µM | 45 µM | –

Second part, the compound after the results:

Row | IC50 [1] | IC50 [2] | IC50 [3] | IC50 [4] | IC50 [5] | IC50 [6] | IC50 [7] | IC50 [8] | IC50 [9] | IC50 [10] | SMILES
8 | 1.5 µM | – | – | – | – | 16 µM | 7.7 µM | 71 µM | 37 µM | – | CC(=O)N[C@@H](Cc1ccccc1)C(=O)N[C@@H](CC(C)C)C(=O)N[C@H](C=O)CCCN=C(N)N (Ac-Phe-Leu-Arg-aldehyde)
9 | 0.13 µM | – | Not Active | Not Active | Not Active | – | 18 µM | – | – | – | CC(=O)N[C@@H](CC(C)C)C(=O)N[C@@H](CC(C)C)C(=O)N[C@H](C=O)CCCCN (Ac-Leu-Leu-Lys-aldehyde)
10 | 1.1 µM | – | – | – | Not Active | 41 µM | 3.6 µM | 8.2 µM | – | – | CC(=O)N[C@@H](CC(C)C)C(=O)N[C@@H](Cc1ccccc1)C(=O)N[C@H](C=O)CCCN=C(N)N (Ac-Leu-Phe-Arg-aldehyde)
11 | 0.039 µM | – | – | – | – | 28 µM | 2.2 µM | 1.8 µM | 12 µM | – | CC(=O)N[C@@H](Cc1ccccc1)C(=O)N[C@H](C(=O)N[C@H](C=O)CCCN=C(N)N)C(C)C (Ac-Phe-Val-Arg-aldehyde)
12 | 0.15 µM | – | – | – | – | 35 µM | 11 µM | 18 µM | 9.1 µM | – | CC[C@H](C)[C@H](NC(=O)[C@H](CC(C)C)NC(C)=O)C(=O)N[C@H](C=O)CCCN=C(N)N (Ac-Leu-Ile-Arg-aldehyde)
13 | 1.6 µM | – | – | – | Not Active | 25 µM | 5.6 µM | 66 µM | – | – | CC(=O)N[C@@H](CC(C)C)C(=O)N[C@@H](Cc1ccc(O)cc1)C(=O)N[C@H](C=O)CCCN=C(N)N (Ac-Leu-Tyr-Arg-aldehyde)
14 | 0.31 µM | – | – | – | – | 40 µM | 3.7 µM | 12 µM | 8.1 µM | – | CC(=O)N[C@@H](CC(C)C)C(=O)N[C@@H](CC(C)C)C(=O)N[C@H](C=O)CCCNC(=N)N [LEUPEPTIN]
15 | 0.1 µM | Not Active | Not Active | Not Active | Not Active | – | – | – | – | – | CC(=O)N[C@@H](CC(C)C)C(=O)N[C@@H](Cc1ccccc1)C(=O)N[C@H](C=O)CCCCN (Ac-Leu-Phe-Lys-aldehyde)
16 | 2 µM | – | Not Active | Not Active | Not Active | – | 17 µM | – | – | – | CC[C@H](C)[C@H](NC(C)=O)C(=O)N[C@@H](CC(C)C)C(=O)N[C@H](C=O)CCCCN (Ac-Ile-Leu-Lys-aldehyde)
